Measured values pooled from the literature.
Protocols differ between the studies behind these lines.

Structure (SMILES) | test system | setting | quantity | result
Fc1ccc(Nc2n[nH]c3cccnc23)cc1Cl | rat, brain homogenate |  | fraction unbound | 0.0045
CCc1cc(C(=O)NC)c2nccc(N3CCc4c(cc(Cn5ccnc5)cc4-c4cn(C)nc4C(F)(F)F)C3=O)c2c1 | male Sprague-Dawley rat, plasma | oral, 50 mg/kg, single dose | MRT(0-inf) | 2.2 h
Oc1c(Br)cc(Cl)c2cccnc12 | Sprague-Dawley rat, plasma | subcutaneous, 10 mg/kg | MRT | 7.8 h
CNC(=O)Nc1cc(Oc2cncc(C)c2)c([C@H]2C[C@@H](O)C2)cn1 | rat, plasma |  | fraction unbound | 0.32
C[C@@H](Nc1cc(F)cc(F)c1)c1cc(C(=O)N(C)C)cc2c(=O)cc(N3CCOCC3)oc12 | human, plasma | oral, 60 mg, patients | Tmax | 4.08 h
C=CC(=O)N(C)CCOc1c(N)ncnc1-c1cc(F)cc(NC(=O)c2ccc(C3CC3)cc2F)c1C | human, blood | oral, 30 mg, single dose, healthy volunteers | Tmax | 0.5 h
CCOC(=O)[C@@]12C[C@@H]1[C@@H](n1ccc3c(NC)nc(C#Cc4ccc(Cl)s4)nc31)[C@H](O)[C@@H]2O | male Sprague-Dawley rat, plasma | oral, 10 mg/kg | MRT | 2.75 h
O=C(Nc1cc(F)c(F)c(F)c1)c1ccc(F)c(S(=O)(=O)NCc2cccc(B(O)O)c2)c1 | male Sprague-Dawley rat, plasma | oral, 20 mg/kg | MRT(0-t) | 0.84 h
CC(C)n1cc(C#N)c2cc(-n3cc(C(=O)O)cn3)ccc21 | male human, plasma | oral, 600 mg, single dose, fasted, healthy volunteers | Tmax | 2.5 h
Cc1cn2nc(-c3cc(=O)n4cc(N5CCNC6(CC6)C5)ccc4n3)cc(C)c2n1 | rat, plasma |  | fraction unbound | 0.16
CC(=O)Nc1nnc(N2CCN([C@@H](C)c3ccc4c(c3)OCO4)CC2)s1 | rabbit, plasma | 1 µM | fraction unbound | 0.059
